# Sampled rows, rich in hits. Any-hit rate of the full collection: about 1.6%.
# SUMO1 PPI mod – SUMO1-SIM interaction modulation; SUMO1 binding to a labelled peptide, TR-FRET, 1 h; inhibition, % at 20 µM; hit rate 0.33% among 360,000; in the data active = inhibition above about 37%
# Target sequence (P63165 whole entry, looked up): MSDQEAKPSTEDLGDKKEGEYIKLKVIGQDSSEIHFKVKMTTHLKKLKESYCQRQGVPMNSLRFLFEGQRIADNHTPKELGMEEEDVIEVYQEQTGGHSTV
# Scp-1 inhibitor – Scp-1 (human) phosphatase inhibition | hit rate 0.88% among 340,000 | Q9GZU7 | Recombinant Scp1, phosphopeptide, malachite green phosphate absorbance | AID 493091 | inhibition, % at 20 µM;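 active = inhibition above about 50% at 20 µM, limit read from the data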;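 also: plate controls were DMSO wells with enzyme for no effect and wells lacking enzyme for full effect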
# Target sequence (Q9GZU7 76-261 limits assumed): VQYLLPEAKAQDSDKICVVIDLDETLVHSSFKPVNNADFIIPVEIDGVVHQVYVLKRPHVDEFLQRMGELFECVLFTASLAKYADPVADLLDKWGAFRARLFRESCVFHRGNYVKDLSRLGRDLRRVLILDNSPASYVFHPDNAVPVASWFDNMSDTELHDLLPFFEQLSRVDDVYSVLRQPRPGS
#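 Material: truncated SCP-1 phosphatase (76-261aa) / Buffer or medium: 50 mM Tris acetate pH 5.5, 0.005% Tween-20, 10 mM MgCl2 / Compound dosing: one concentration, 20 µM, with 1.0% DMSO / Incubation: 45 min room-temperature reaction, 5 min colour, 30 min stabiliser / Detection: colorimetric free-phosphate detection, absorbance 630 nm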
# STEP inh – inhibitors of human striatal-enriched phosphatase STEP | recombinant STEP, OMFP fluorogenic substrate, fluorescence | P54829 | inhibition, % at 20 µM | hit rate 0.25% among 360,000 | AID 588621;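 active = inhibition at 20 µM, scaled per plate between control wells, above about 37%, limit read from the data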;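 also: 0% = DMSO with enzyme and substrate and 100% = substrate only without enzyme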
#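 material = STEP tyrosine phosphatase | reagent = fluorogenic phosphatase substrate OMFP at 25 µM final | doses = single compound dose of 20 µM, 1% DMSO final | schedule = 20 min reaction, room temperature, in the dark | measured by = fluorescence, 480/540 nm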
# LMPTP inh – LMPTP (human) inhibition. P24666. recombinant LMPTP-A, OMFP fluorogenic substrate, fluorescence intensity. inhibition, % at 20 µM. hit rate 0.22% among 360,000. AID 651560;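 active = compounds that cut the enzyme signal by at least half of the control window in the single-dose screen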;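 also: plate controls were DMSO wells with enzyme plus substrate for no effect and substrate without enzyme for full effect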
# Target sequence (P24666 whole entry, looked up): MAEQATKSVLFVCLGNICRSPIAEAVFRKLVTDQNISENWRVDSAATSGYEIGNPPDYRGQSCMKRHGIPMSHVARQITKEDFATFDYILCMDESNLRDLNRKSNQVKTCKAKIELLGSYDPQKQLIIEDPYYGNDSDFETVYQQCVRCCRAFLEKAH
#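 Assay system: LMPTP-A, protein tyrosine phosphatase of low molecular weight / Medium: pH 6.0 Bis-Tris buffer with DTT and Triton X-100 / Schedule: 50 min enzyme reaction at room temperature, protected from light / Measured by: endpoint fluorescence intensity from OMFP dephosphorylation / Read-out basis: % inhibition relative to no-enzyme and uninhibited control wells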
# DNMT1 block – blocks human DNA methyltransferase DNMT1 | P26358 | DNMT1 molecular beacon, Hinp1I cleavage, fluorescence | inhibition (reported as % activation of signal), % at 10 µM | hit rate 0.83% among 360,000 | AID 588458; in the data active = inhibition above about 50%
# CFTR F508del cor – CFTR F508del correction in bronchial cells | AID 720511 | CFBE cells, YFP halide quenching; stimulated with forskolin plus potentiator P3; % fluorescence drop versus neutral controls | activity (quench increase), % at 7.58 µM | hit rate 0.36% among 350,000;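 active = mean added fluorescence quench of at least 8% versus neutral control, with both replicates also reaching 8%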;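 also: cells transiently co-express mutant CFTR-F508del with the halide-sensitive YFP; corrector assay measuring rescue of mutant channel to the surface after 24 h compound exposure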
# Scp-1 conf – Scp-1 (human) inhibition, single-dose confirmed; shares compounds with Scp-1 inhibitor; recombinant SCP-1 catalytic domain, phosphate release, malachite green absorbance; inhibition, % at 20 µM; hit rate 61% among 2,500; AID 540281;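 also: plate controls were DMSO with enzyme for no effect and buffer wells lacking enzyme for full effect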
# MG interference – colorimetric interference in Scp-1 counter-screen. apparent inhibition (interference), % at 20 µM. 2,500 tested, under 10 active. AID 540313. shares compounds with Scp-1 inhibitor. Colorimetric interference counterscreen, malachite green absorbance 630 nm;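 also: compounds added after enzyme reaction finished so only phosphate colour detection is probed; plate controls were DMSO wells with completed Scp-1 reaction for no effect and substrate wells lacking enzyme for full effect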
# Scp-1 Tm shift – Scp-1 (human) binding by thermal shift; hit rate 25% among 1,500; shares compounds with Scp-1 inhibitor; Recombinant SCP1, Sypro Orange thermal shift Tm; thermal shift relative to vanadate control, % at 40 µM;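 active = substances whose mean melting-temperature shift, as a percentage of the reference inhibitor's shift, reaches about 5.3%, limit read from the data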;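 also: 0% = Tm of DMSO wells and 100% = Tm with sodium orthovanadate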
# * = called active by the depositor; x = not tested or not shown.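 The calls were made as follows, unless noted: active = inhibition of at least 30% at 20 µM; inactive = the rest.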
SMILES,SUMO1 PPI mod,Scp-1 inhibitor,STEP inh,LMPTP inh,DNMT1 block,CFTR F508del cor,Scp-1 conf,MG interference,Scp-1 Tm shift
CCOc1ccc(S(=O)(=O)NCc2ccccn2)cc1NC(=O)c1ccccc1,2,-3,-2,-1,2,6,x,x,x
Cc1ccc(C(=O)NCCN2CCNC2=O)cc1,3,-18,4,-1,1,-1,-11,-7,x
COc1ccccc1C(=O)NCC(=O)OC(C)C(=O)N1CCOCC1 (stereo unspecified),1,60*,-1,0,-2,2,5,-1,x
CC(C)NC(=O)N1C[C@@H]2[C@H](c3ccccc31)[C@H](CO)N2C(=O)Nc1ccc(F)cc1,x,x,x,x,x,-2,x,x,x
CCC(C)C1Nc2ccc(C(=O)NCc3ccc4c(c3)OCO4)cc2NC1=O (stereo unspecified),-9,-6,0,0,0,-1,-4,-5,x
O=C(C[C@@H]1CC[C@H](NC(=O)NC2CCCC2)[C@H](CO)O1)NCc1ccc(F)cc1,x,x,x,x,x,-1,x,x,x
COc1ccc(NC(=O)N(C)C[C@@H]2OCc3cn(nn3)CCCC(=O)N([C@H](C)CO)C[C@@H]2C)cc1,x,x,x,x,x,-1,x,x,x
CC(C)C[C@@H]1NC(=O)[C@H]2C[C@@H](C(=O)NCc3ccc(F)cc3)[C@@H](c3cccc(OCCO)c3)N2C1=O,x,x,x,x,x,-1,x,x,x
O=C(O)/C(=C\c1cccc([N+](=O)[O-])c1)c1ccc(S(=O)(=O)N2CCCCC2)s1,-12,52*,2,4,23,-1,73*,-5,20*
O=C(Nc1cccnc1Cl)c1cc2c(s1)-c1ccccc1OC2,-7,-6,-3,0,12,-2,x,x,x
COCC(=O)N(C)C[C@@H]1Oc2cc(-c3ccccc3F)ccc2S(=O)(=O)N([C@H](C)CO)C[C@H]1C,x,x,x,x,x,3,x,x,x
O=C(C[C@H]1C[C@H]2c3cc(NC(=O)CC4CC4)ccc3O[C@H]2[C@@H](CO)O1)NCc1ccc(-c2ccccc2)cc1,x,x,x,x,x,0,x,x,x
COc1ccc2c3c(n(C)c2c1)[C@@H](CO)N(CC1CCCC1)CC31CCN(Cc2nccs2)CC1,x,x,x,x,x,5,x,x,x
CCOc1c(Br)cc(Br)cc1/C=C1\SC(N)=NC1=O,3,85*,2,0,17,-1,9,-13,x
COc1ccc(CN(C)CCCn2ccc(N)nc2=O)cc1OC,3,x,0,-3,2,1,x,x,x
COc1ccc(CN(C)C[C@H]2OCCCC[C@@H](C)Oc3ccc(NS(=O)(=O)c4cn(C)cn4)cc3C(=O)N([C@H](C)CO)C[C@@H]2C)cc1,x,x,x,x,x,-2,x,x,x
CCOc1cc(Br)c(Br)c(C=Nc2ccc(NC(C)=O)cc2)c1O,-7,75*,13,7,8,x,72*,-14,2
COC(=O)c1sccc1NC(=O)c1cc(-c2ccc(C)cc2)nc2ccccc12,0,0,-1,1,8,x,x,x,x
Cc1c(C(=O)NCCN2CCOC2=O)oc2c(F)cccc12,2,1,-2,-1,0,2,-19,-16,x
CC(=O)c1ccc(S(=O)(=O)N2Cc3ccccc3CC2C(=O)O)cc1 (stereo unspecified),17,82*,8,0,37,1,64*,-16,-1
CCOC(=O)C1CCN(C2CC(=O)N(c3ccc(OCC)cc3)C2=O)CC1 (stereo unspecified),-2,52*,0,-2,0,x,15,0,x
O=C(O)c1ccc(-n2c(-c3cc(-c4ccco4)[nH]n3)n[nH]c2=S)cc1,27,67*,6,-2,43,x,69*,-8,-6
COc1ccc(-n2c(NC(=O)c3ccco3)c(C#N)c3nc4ccccc4nc32)cc1,33,-2,-1,8,13,x,x,x,x
C=CCn1c(COc2ccccc2-c2ccccc2)nnc1SCC(=O)NC(=O)NCc1ccco1,0,1,1,2,2,-1,x,x,x
Cc1ccccc1C(=O)Nc1ccc(C(=O)N/N=C/c2ccc(F)cc2)cc1,-3,91*,12,2,26,0,28,-13,x
SMILES,SUMO1 PPI mod,Scp-1 inhibitor,STEP inh,LMPTP inh,DNMT1 block,CFTR F508del cor,Scp-1 conf,MG interference,Scp-1 Tm shift
CCn1cc(S(=O)(=O)c2ccc(C)cc2)c(=O)c2cc(F)c(N3CCN(C)CC3)cc21,3,61*,0,2,-1,-1,-25,-22,x
COc1cccc2cc(C(=O)CS(=O)(=O)c3ccc(C)cc3)c(=O)oc12,-19,66*,1,0,6,x,-7,-19,x
Cn1nnc(-c2ccc(OCc3ccccc3F)cc2)n1,-3,65*,4,0,3,x,-10,-10,x
CC(C)NC(=O)N(C)C[C@@H]1OCCCC[C@H](C)Oc2ccc(NC(=O)c3ccccc3)cc2C(=O)N([C@@H](C)CO)C[C@H]1C,x,x,x,x,x,-1,x,x,x
CCOC(=O)C1=C(C)N=c2s/c(=C\c3ccc(C(=O)O)cc3)c(=O)n2C1c1ccc(OC)cc1OC (stereo unspecified),-23,73*,6,1,-2,-4,72*,-7,6.9*
C[C@H]1CN([C@@H](C)CO)C(=O)c2cc(-c3cccnc3)cnc2O[C@H]1CN(C)C(=O)Cc1cccnc1,x,x,x,x,x,-3,x,x,x
O=C(Nc1cc([N+](=O)[O-])ccc1O)c1ccc2c(c1)C(=O)N(Cc1ccco1)C2=O,1,55*,6,6,11,0,25,-16,x
CN(C)C(=O)C[C@@H]1C=C[C@@H](NC(=O)NC2CCCC2)[C@H](CO)O1,x,x,x,x,x,1,x,x,x
Cc1[nH]c2ccccc2c1N=Nc1cc(C(=O)O)cc(C(=O)O)c1,-14,52*,4,1,4,1,-7,-19,x
O=C(CNS(=O)(=O)c1ccc(Br)cc1Cl)OCC(=O)N1CCCC1=O,0,3,-1,-2,5,2,-11,-14,x
Cc1ccc(S(=O)(=O)C(C#N)c2nc3ccccc3nc2N2CC(C)OC(C)C2)cc1C (stereo unspecified),-9,79*,-2,0,-9,x,-13,-19,x
CN(C)c1ccc(/C=C2\C(=N)N3N=C(CC(=O)N4CCCC4)SC3=NC2=O)cc1Br,-2,58*,-1,0,5,-4,-1,-9,x
CCOC(=O)C1(C)C(C(=O)OC)=C(c2ccc(OC)cc2)c2ccccc2N1C(=O)OC (stereo unspecified),-2,96*,-3,0,3,3,57*,-11,-9

# Screens from PubChem.
